Reference: ChEMBL document CHEMBL5244249, “Discovery of tofacitinib derivatives as orally active antitumor agents based on the scaffold hybridization strategy” (Eur J Med Chem, 2020)
The source made the active and inactive calls. No cut-off for these calls is given here.

Legend:
MGC-803 [1] = assay: Inhibition of colony formation in human MGC-803 cells at 3 uM incubated for 9 days by crystal violet staining based analysis relative to control; type: functional; settings: MGC-803, 216 h, time 9 day
Procedure, shortened: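 Clonogenic assay: MGC-803 cells grown 9 days with 0, 1, 2 or 3 μM; colonies counted and inhibition rate calculated against untreated control; mean ± SD of three independent experiments.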

MGC-803 [2] = assay: Induction of apoptosis in human MGC-803 cells assessed as total apoptotic cells at 10 uM incubated for 24 hrs by Annexin V-FITC/PI staining based flow cytometric analysis (reference value: 7.7 %); type: functional
MGC-803 [3] = assay: Induction of apoptosis in human MGC-803 cells assessed as late apoptotic cells at 7.5 uM incubated for 24 hrs by Annexin V-FITC/PI staining based flow cytometric analysis (reference value: 3.8 %); type: functional
MGC-803 [4] = assay: Induction of apoptosis in human MGC-803 cells assessed as necrotic cells at 10 uM incubated for 24 hrs by Annexin V-FITC/PI staining based flow cytometric analysis (reference value: 2.0 %); type: functional
MGC-803 [5] = assay: Cell cycle arrest in human MGC-803 cells assessed as G2/M phase cells at 7.5 uM incubated for 24 hrs by RNase/PI staining based flow cytometric analysis (reference value: 15.11%); type: functional
MGC-803 [6] = assay: Induction of mitochondrial dysfunction in human MGC-803 cells assessed as upregulation of gammaH2AX expression at 5 to 10 uM incubated for 24 hrs by Western blot analysis; type: functional, cell-based; settings: dose 5-10 µM
Procedure, shortened: (§1)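 Western blot of caspase 9, 3, 7, PARP and γH2A.X in MGC-803 lysates after 24 h exposure to 5, 7.5 or 10 μM; band quantitation; mean ± SD from three independent experiments.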

MGC-803 [7] = assay: Induction of apoptosis in human MGC-803 cells assessed as early apoptotic cells at 5 uM incubated for 24 hrs by Annexin V-FITC/PI staining based flow cytometric analysis (reference value: 3.9 %); type: functional
MGC-803 [8] = assay: Induction of mitochondrial dysfunction in human MGC-803 cells assessed as downregulation of procaspase-7 expression at 5 to 10 uM incubated for 24 hrs by Western blot analysis; type: functional, cell-based; settings: dose 5-10 µM; procedure, shortened: as §1
MGC-803 [9] = assay: Induction of apoptosis in human MGC-803 cells assessed as early apoptotic cells at 10 uM incubated for 48 hrs by Annexin V-FITC/PI staining based flow cytometric analysis (reference value: 2.5 %); type: functional
MGC-803 [10] = assay: Cell cycle arrest in human MGC-803 cells assessed as S phase cells at 5 uM incubated for 24 hrs by RNase/PI staining based flow cytometric analysis (reference value: 27.1%); type: functional
MGC-803 [11] = assay: Induction of mitochondrial dysfunction in human MGC-803 cells assessed as increase in ratio of green to red fluorescence intensity at 10 uM incubated for 24 hrs by JC-1 staining based fluorescence microscopic analysis; type: functional
[12] = Toxicity in SCID mouse xenografted with human MGC-803 cells assessed as effect on body weight at 12.5 to 25 mg/kg, IG administered for 21 days; type: organism-based; settings: in vivo, po, 504 h, dose 12.5-25 mg/kg, time 21 day
Procedure, shortened: (§2)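 SCID mice bearing subcutaneous MGC-803 xenografts (right side) dosed with 12.5 or 25 mg/kg over 21 days, 0.5% CMC-Na vehicle as control; body weight and tumor size monitored periodically; major organs examined histopathologically at end; means ± SD.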

MGC-803 [13] = assay: Induction of apoptosis in human MGC-803 cells assessed as total apoptotic cells at 10 uM incubated for 48 hrs by Annexin V-FITC/PI staining based flow cytometric analysis relative to control; type: functional
[14] = Activation of MAPK pathway in human MGC-803 cells assessed as change in Erk5 total expression at 5 to 10 uM incubated for 24 hrs by Western blot analysis; type: cell-based; settings: dose 5-10 µM
[15] = Toxicity in SCID mouse xenografted with human MGC-803 cells assessed as effect on spleen at 12.5 to 25 mg/kg, IG administered for 21 days by H&E staining based histopathological analysis; type: organism-based; settings: in vivo, po, 504 h, dose 12.5-25 mg/kg, time 21 day; procedure, shortened: as §2
[16] = Toxicity in SCID mouse xenografted with human MGC-803 cells assessed as effect on kidney at 12.5 to 25 mg/kg, IG administered for 21 days by H&E staining based histopathological analysis; type: organism-based; settings: in vivo, po, 504 h, dose 12.5-25 mg/kg, time 21 day; procedure, shortened: as §2
MGC-803 [17] = assay: Cell cycle arrest in human MGC-803 cells assessed as G2/M phase cells at 5 uM incubated for 24 hrs by RNase/PI staining based flow cytometric analysis (reference value: 15.11%); type: functional
MGC-803 [18] = assay: Induction of apoptosis in human MGC-803 cells assessed as necrotic cells at 5 uM incubated for 48 hrs by Annexin V-FITC/PI staining based flow cytometric analysis (reference value: 0.3 %); type: functional
MGC-803 [19] = assay: Induction of apoptosis in human MGC-803 cells assessed as nuclear condensation at 5 to 10 uM incubated for 24 hrs by Hoechst 33342 staining based fluorescence microscopic analysis; type: functional, cell-based; settings: dose 5-10 µM
Procedure, shortened: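 MGC-803 cells treated at 0, 5, 7.5 and 10 μM; cell morphology and nuclear morphology (fragmentation, condensation) examined by staining and imaging; three independent experiments, mean ± SD.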

MGC-803 [20] = assay: Cell cycle arrest in human MGC-803 cells assessed as G0/G1 phase cells at 7.5 uM incubated for 24 hrs by RNase/PI staining based flow cytometric analysis (reference value: 54.99%); type: functional
MGC-803 [21] = assay: Induction of apoptosis in human MGC-803 cells assessed as increase in Bax protein expression at 5 to 10 uM incubated for 24 hrs by Western blot analysis; type: functional, cell-based; settings: dose 5-10 µM
Procedure, shortened: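 After 24 h exposure of MGC-803 cells, Bcl-2, Mcl-1, Bax and cytochrome c release assessed by Western blot with band quantitation; mean ± SD from three independent experiments.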

[22] = Activation of MAPK pathway in human MGC-803 cells assessed as change in JNK total expression at 5 to 10 uM incubated for 24 hrs by Western blot analysis; type: cell-based; settings: dose 5-10 µM
MGC-803 [23] = assay: Induction of mitochondrial dysfunction in human MGC-803 cells assessed as upregulation of cleaved PARP expression at 5 to 10 uM incubated for 24 hrs by Western blot analysis; type: functional, cell-based; settings: dose 5-10 µM; procedure, shortened: as §1
[24] = Toxicity in SCID mouse xenografted with human MGC-803 cells assessed as effect on heart at 12.5 to 25 mg/kg, IG administered for 21 days by H&E staining based histopathological analysis; type: organism-based; settings: in vivo, po, 504 h, dose 12.5-25 mg/kg, time 21 day; procedure, shortened: as §2
MGC-803 [25] = assay: Induction of apoptosis in human MGC-803 cells assessed as early apoptotic cells at 5 uM incubated for 48 hrs by Annexin V-FITC/PI staining based flow cytometric analysis (reference value: 2.5 %); type: functional
MGC-803 [26] = assay: Cell cycle arrest in human MGC-803 cells assessed as G2/M phase cells at 10 uM incubated for 24 hrs by RNase/PI staining based flow cytometric analysis (reference value: 15.11%); type: functional
MGC-803 [27] = assay: Induction of apoptosis in human MGC-803 cells assessed as necrotic cells at 7.5 uM incubated for 24 hrs by Annexin V-FITC/PI staining based flow cytometric analysis (reference value: 2.0 %); type: functional
MGC-803 [28] = assay: Antitumor activity against human MGC-803 cells xenografted in SCID mouse assessed as decrease in average tumor weight at 25 mg/kg, IG administered for 21 days relative to control; type: functional; design: scale not given: the % may be the effect or the level left; settings: time 21 day
Procedure, shortened: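 MGC-803 cells implanted subcutaneously on the right side of SCID mice; dosed at 12.5 or 25 mg/kg in 0.5% CMC-Na (vehicle control) for 21 days. Body weight and tumor size recorded periodically; tumors excised and weighed at end. Means ± SD.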

In the case of `Cc1cc(N2CC[C@@H](C)[C@@H](N(C)c3ncnc4[nH]ccc34)C2)n2nc(SCc3ccc(C(F)(F)F)cc3)nc2n1`, the inhibition at 3 µM (MGC-803 [1]) is reported as 73%, the Activity (MGC-803 [2]) is reported as 40.7% and the Activity (MGC-803 [3]) is reported as 15.8%. The Activity (MGC-803 [4]) was 2.2%, the Activity (MGC-803 [5]) was 12.24% and the Activity (MGC-803 [6]) was “Active”. The Activity (MGC-803 [7]) was 5.5%, the Activity (MGC-803 [8]) was “Active” and the Activity (MGC-803 [9]) was 4.9%. For the same molecule, the Activity (MGC-803 [10]) was 30.04%, the Ratio (MGC-803 [11]) was “<=8.73” and the Activity [12] was “Non-Toxic”. The Activity (MGC-803 [13]) was 82.1%, the Activity [14] was “inactive” and the Activity [15] was “Non-Toxic”. For the same molecule, the Activity [16] was “Non-Toxic”, the Activity (MGC-803 [17]) was 10.78% and the Activity (MGC-803 [18]) was 0.9%. The Activity (MGC-803 [19]) was “Active”, the Activity (MGC-803 [20]) was 56.42% and the Activity (MGC-803 [21]) was “Active”. The Activity [22] was “inactive”, the Activity (MGC-803 [23]) was “Active” and the Activity [24] was “Non-Toxic”. For the same molecule, the Activity (MGC-803 [25]) was 8.5%, the Activity (MGC-803 [26]) was 12.82% and the Activity (MGC-803 [27]) was 3.5%. The Activity (MGC-803 [28]) was 53%.
